Laboratory results reported in ChEMBL document CHEMBL1157790, “3'-bromo analogues of pyrimidine nucleosides as a new class of potent inhibitors of Mycobacterium tuberculosis” (J Med Chem, 2010).
Converted amounts (≈) assume the structure as drawn.

Columns and labels:
[1] = Cytotoxicity against human HuH7 cells after 2 days by XTT assay; type: cell-based, Huh-7
How it was run: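 Huh-7 cells seeded at 2 × 10⁴/well and allowed to attach 6-8 h, then exposed to 200, 100, 50, 10 and 1 μg/mL compound, DMSO control, 2 days at 37 °C. XTT reagent added for 4 h at 37 °C; absorbance read at 450-500 nm.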

[2] = Cytotoxicity against human HuH7 cells assessed as incorporation of [3H]thymidine into DNA after 2 days by scintillation counting; type: cell-based, Huh-7
How it was run: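 Huh-7 cells plated at 1 × 10⁴/well, compounds at 200, 100, 50, 10 and 1 μg/mL in triplicate, DMSO control, 2 days at 37 °C. Pulsed with 0.5 μCi/well [³H]-thymidine for 12-18 h, harvested onto filters, and incorporated DNA label counted by liquid scintillation.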

[3] = test system: Mycobacterium tuberculosis; test: Antimycobacterial activity against Mycobacterium tuberculosis H37Ra at 100 ug/ml after 6 days by microplate alamar blue assay; type: functional; conditions: 144 h
How it was run: (§1)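 H37Ra from frozen inoculum, 2.5 × 10⁵ CFU/mL final, in 7H9GC medium; compounds from 10 mg/mL DMSO stock tested at 100, 50, 25, 10, 5 and 1 μg/mL in triplicate, run twice. Incubated 6 days, then alamar blue plus Tween 80 added, read after 24 h visually and by fluorescence. Percent inhibition against bacteria-only and medium-only wells; MIC50 is the lowest concentration giving ~50% inhibition.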

[4] = test system: Mycobacterium tuberculosis; test: Antimycobacterial activity against Mycobacterium tuberculosis H37Ra at 25 ug/ml after 6 days by microplate alamar blue assay; type: functional; conditions: 144 h; how it was run: as §1
[5] = test system: Mycobacterium tuberculosis; test: Antimycobacterial activity against Mycobacterium tuberculosis H37Ra after 6 days by microplate alamar blue assay; type: functional; conditions: 144 h; how it was run: as §1
[6] = test system: Mycobacterium tuberculosis; test: Antimycobacterial activity against Mycobacterium tuberculosis H37Ra at 50 ug/ml after 6 days by microplate alamar blue assay; type: functional; conditions: 144 h; how it was run: as §1
[7] = test system: Mycobacterium tuberculosis; test: Antimycobacterial activity against Mycobacterium tuberculosis H37Ra at 10 ug/ml after 6 days by microplate alamar blue assay; type: functional; conditions: 144 h; how it was run: as §1
[8] = test system: Mycobacterium tuberculosis; test: Antimycobacterial activity against Mycobacterium tuberculosis H37Ra at 1 ug/ml after 6 days by microplate alamar blue assay; type: functional; conditions: 144 h; how it was run: as §1
[9] = test system: Mycobacterium tuberculosis; test: Antimycobacterial activity against Mycobacterium tuberculosis H37Ra at 25 ug/ml after 4 days; type: functional
How it was run: (§2)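 THP-1 cells, 2 × 10⁵/well, differentiated 3 days with 100 nM PMA, then infected 3 h with ~10⁷ CFU H37Ra. Non-phagocytosed bacteria removed. Compounds at 25, 10, 5 or 1 μg/mL in triplicate, rifampicin or isoniazid controls at 2.5 μg/mL, 4 days. Lysates plated in serial dilution on 7H11, colonies counted at 2-3 weeks. Percent CFU reduction versus untreated control; run twice.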

[10] = test system: Mycobacterium tuberculosis; test: Antimycobacterial activity against Mycobacterium tuberculosis H37Ra at 10 ug/ml after 4 days; type: functional; how it was run: as §2
[11] = test system: Mycobacterium tuberculosis; test: Antimycobacterial activity against Mycobacterium tuberculosis H37Ra at 2.5 ug/ml after 4 days; type: functional; how it was run: as §2
[12] = test system: Mycobacterium tuberculosis; test: Antimycobacterial activity against Mycobacterium tuberculosis H37Ra at 5 to 10 ug/ml after 6 days by microplate alamar blue assay; type: functional; how it was run: as §1
[13] = test system: Mycobacterium tuberculosis; test: Antimycobacterial activity against Mycobacterium tuberculosis H37Ra at 5 ug/ml after 6 days by microplate alamar blue assay; type: functional; conditions: 144 h; how it was run: as §1

Cc1cn([C@H]2C[C@H](I)[C@@H](CO)O2)c(=O)[nH]c1=O
CC50 at 48 h [1]: > 100 µg/mL
CC50 at 48 h [2]: > 100 µg/mL
inhibition at 100 µg/mL [3]: 0%

O=c1ccn([C@@H]2O[C@H](CO)[C@H](O)[C@H]2Br)c(=O)[nH]1
CC50 at 48 h [1]: > 100 µg/mL
CC50 at 48 h [2]: > 100 µg/mL
inhibition at 100 µg/mL [3]: 0%

Cc1cn([C@H]2C[C@H](F)[C@@H](CO)O2)c(=O)[nH]c1=O [ALOVUDINE]
inhibition at 100 µg/mL [3]: 0%

O=c1[nH]c(=O)n([C@H]2C[C@@H](Cl)[C@@H](CO)O2)cc1F
inhibition at 25 µg/mL [4]: 40%
MIC50 [5]: 25 µg/mL (≈ 94.5 µM)
CC50 at 48 h [1]: > 100 µg/mL
CC50 at 48 h [2]: > 100 µg/mL
inhibition at 100 µg/mL [3]: 90%
inhibition at 50 µg/mL [6]: 60%

O=c1[nH]c(=O)n([C@H]2C[C@@H](I)[C@@H](CO)O2)cc1F
CC50 at 48 h [1]: > 100 µg/mL
CC50 at 48 h [2]: > 100 µg/mL
inhibition at 100 µg/mL [3]: 40%

Cc1cn([C@H]2C[C@H](Cl)[C@@H](CO)O2)c(=O)[nH]c1=O
MIC50 [5]: 50 µg/mL (≈ 192 µM)
CC50 at 48 h [1]: > 100 µg/mL
CC50 at 48 h [2]: > 100 µg/mL
inhibition at 100 µg/mL [3]: 68%
inhibition at 50 µg/mL [6]: 50%

O=c1[nH]c(=O)n([C@H]2C[C@H](I)[C@@H](CO)O2)cc1F
CC50 at 48 h [1]: > 100 µg/mL
CC50 at 48 h [2]: > 100 µg/mL
inhibition at 100 µg/mL [3]: 32%

O=c1[nH]c(=O)n([C@@H]2O[C@H](CO)[C@@H](Br)[C@@H]2O)cc1F
inhibition at 25 µg/mL [4]: 50%
MIC50 [5]: 25 µg/mL (≈ 76.9 µM)
CC50 at 48 h [1]: > 100 µg/mL
CC50 at 48 h [2]: > 100 µg/mL
inhibition at 100 µg/mL [3]: 91%

Cc1cn([C@@H]2O[C@H](CO)[C@@H](Br)[C@@H]2O)c(=O)[nH]c1=O
inhibition at 10 µg/mL [7]: 75%
inhibition at 1 µg/mL [8]: 50%
MIC50 [5]: 1 µg/mL (≈ 3.11 µM)
Activity [9]: >90%
Activity [10]: 80%
CC50 at 48 h [1]: > 100 µg/mL
CC50 at 48 h [2]: > 100 µg/mL
inhibition at 100 µg/mL [3]: 50%

O=c1[nH]c(=O)n([C@H]2C[C@H](Cl)[C@@H](CO)O2)cc1F
CC50 at 48 h [1]: > 100 µg/mL
CC50 at 48 h [2]: > 100 µg/mL
inhibition at 100 µg/mL [3]: 40%

Cc1cn([C@@H]2O[C@H](CO)[C@H](O)[C@H]2Br)c(=O)[nH]c1=O
MIC50 [5]: 25 µg/mL (≈ 77.9 µM)
CC50 at 48 h [1]: > 100 µg/mL
CC50 at 48 h [2]: > 100 µg/mL
inhibition at 100 µg/mL [3]: 80%
inhibition at 50 µg/mL [6]: 60%

O=c1[nH]c(=O)n([C@H]2C[C@H](Br)[C@@H](CO)O2)cc1F
MIC50 [5]: 50 µg/mL (≈ 162 µM)
CC50 at 48 h [1]: > 100 µg/mL
CC50 at 48 h [2]: > 100 µg/mL
inhibition at 100 µg/mL [3]: 80%
inhibition at 50 µg/mL [6]: 50%

O=c1[nH]c(=O)n([C@H]2C[C@@H](Br)[C@@H](CO)O2)cc1F
inhibition at 25 µg/mL [4]: 40%
MIC50 [5]: 25 µg/mL (≈ 80.9 µM)
CC50 at 48 h [1]: > 100 µg/mL
CC50 at 48 h [2]: > 100 µg/mL
inhibition at 100 µg/mL [3]: 100%
inhibition at 50 µg/mL [6]: 63%

O=c1[nH]c(=O)n([C@H]2C[C@H](F)[C@@H](CO)O2)cc1F
inhibition at 100 µg/mL [3]: 0%

O=c1[nH]c(=O)n([C@@H]2O[C@H](CO)[C@H](O)[C@H]2Br)cc1F
inhibition at 25 µg/mL [4]: 50%
CC50 at 48 h [1]: > 100 µg/mL
CC50 at 48 h [2]: > 100 µg/mL
inhibition at 100 µg/mL [3]: 0%

NNC(=O)c1ccncc1 [ISONIAZID]
inhibition at 1 µg/mL [8]: 100%
MIC50 [5]: < 1 µg/mL
Activity [11]: >98%

CO[C@H]1/C=C/O[C@@]2(C)Oc3c(C)c(O)c4c(O)c(c(/C=N/N5CCN(C)CC5)c(O)c4c3C2=O)NC(=O)/C(C)=C\C=C\[C@H](C)[C@H](O)[C@@H](C)[C@@H](O)[C@@H](C)[C@H](OC(C)=O)[C@@H]1C [RIFAMPIN]
MIC50 [5]: < 0.5 µg/mL
Activity [11]: >98%

Cc1cn([C@H]2C[C@H](Br)[C@@H](CO)O2)c(=O)[nH]c1=O
MIC50 [5]: 5 µg/mL (≈ 16.4 µM)
Activity [9]: 90%
Activity [10]: 50%
CC50 at 48 h [1]: > 100 µg/mL
CC50 at 48 h [2]: > 100 µg/mL
inhibition at 100 µg/mL [3]: 100%
inhibition at 50 µg/mL [6]: 82%
inhibition (INH) [12]: 5%

O=c1ccn([C@@H]2O[C@H](CO)[C@@H](Br)[C@@H]2O)c(=O)[nH]1
CC50 at 48 h [1]: > 100 µg/mL
CC50 at 48 h [2]: > 100 µg/mL
inhibition at 100 µg/mL [3]: 24%

N[C@@H]1CONC1=O [CYCLOSERINE]
inhibition at 25 µg/mL [4]: 80%
inhibition at 5 µg/mL [13]: 50%
MIC50 [5]: 5 µg/mL (≈ 49 µM)
inhibition at 50 µg/mL [6]: 100%
